Published values from different studies.
Target: Serine/threonine-protein kinase Nek3 (NEK3, Homo sapiens, UniProt P51956)
Sequence (P51956 1-506, as in one of the studies): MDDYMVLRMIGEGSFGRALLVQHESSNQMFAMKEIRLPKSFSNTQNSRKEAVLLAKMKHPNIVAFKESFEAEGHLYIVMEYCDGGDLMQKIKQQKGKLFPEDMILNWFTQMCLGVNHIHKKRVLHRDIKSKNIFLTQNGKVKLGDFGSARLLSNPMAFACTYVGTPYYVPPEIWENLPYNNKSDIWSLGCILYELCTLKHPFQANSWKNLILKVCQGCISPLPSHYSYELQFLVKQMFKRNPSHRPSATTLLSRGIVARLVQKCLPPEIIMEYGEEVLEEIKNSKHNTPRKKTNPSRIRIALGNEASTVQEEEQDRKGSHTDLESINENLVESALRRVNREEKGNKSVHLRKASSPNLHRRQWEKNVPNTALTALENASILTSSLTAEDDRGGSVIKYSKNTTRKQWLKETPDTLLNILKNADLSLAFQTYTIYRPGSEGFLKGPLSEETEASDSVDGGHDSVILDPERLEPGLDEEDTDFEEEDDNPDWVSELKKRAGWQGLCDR

Compound | read-out | action | technique | concentration | quantity | result
CC(C)(C)c1nc2c(s1)c1nc(N)ncc1c1ccc(NS(=O)(=O)c3c(F)cccc3F)c(F)c12 | enzyme activity | inhibitor | radiometric | 1 µM | remaining activity | 118%
CCN(CC)c1ccc(C2=NNC(=O)CC2C)cc1[N+](=O)[O-] (stereo not shown) | enzyme activity | inhibitor |  | 10 µM | remaining activity | 90%
O=C(Nc1cnn(-c2csc(C(=O)NC3COC3)c2)c1)Nc1c(F)cccc1Cl | enzyme activity | inhibitor |  | 5 µM | remaining activity | 87.2%
CN1CC(Oc2cnc(C#N)cc2-c2ccn3nc(NC(=O)C4CC4)cc3c2)C1 | enzyme activity | inhibitor |  | 1 µM | inhibition | 12%
C[C@H](c1ccnc(Nc2nc3ccc(-c4cc(N(C)C)ncn4)cc3[nH]2)c1)N1CCN(C(=O)CC(F)(F)F)CC1 | cell-free assay |  | competition with immobilised ligand | 0.1 µM | remaining binding | 100%
Cc1ccc(C(=O)Nc2ccc(CN3CCN(C)CC3)c(C(F)(F)F)c2)cc1C#Cc1cnc2cccnn12 | enzyme activity | inhibitor |  | 23.5 nM | remaining activity | 86%
O=C1Nc2ccc(Cl)cc2C1=Cc1cc(Cl)c(O)c(Cl)c1 | cell-free assay |  |  | 0.5 µM | remaining signal | 94%
CN(C)C(=O)Cn1cc(-c2nc([C@@](C)(c3ccc(-c4cnc(N)nc4)cc3)C3CC3)no2)cn1 | cell-free assay |  | competition with immobilised ligand | 1 µM | remaining binding | 87%
Cc1sc(C(=O)NC2COC2)cc1-n1cc(NC(=O)Nc2c(F)cccc2Cl)cn1 | enzyme activity | inhibitor |  | 10 µM | remaining activity | 87.5%
CCCCN(CCCC)C(=O)CN1C[C@@H](c2cc(OC)c3c(c2)OCO3)[C@H](C(=O)O)[C@H]1CC(C)(C)CCC | cell-free assay |  | competition with immobilised ligand | 1 µM | remaining binding | 72.9%
CCCCNc1ncc2c(-c3ccc(F)cc3)nn(C[C@H]3CC[C@H](N)CC3)c2n1 | target engagement in cells | inhibitor | chemoproteomics | 20 mM | inhibition | 10.1%
CCN(CC)CCNC(=O)c1c(C)[nH]c(/C=C2\C(=O)Nc3ccc(F)cc32)c1C | cell-free assay |  |  | 0.5 µM | remaining signal | 91.6%
C[C@H](NC(=O)c1cnc2n1[C@](C)(Cc1ccc(C#N)cc1)C(=O)N2c1cc(Cl)c(F)c(Cl)c1)C(=O)NC1(c2ccccn2)CC1 | cell-free assay |  | competition with immobilised ligand | 1 µM | remaining binding | 100%
CCCOc1ccc(OC)c(F)c1C(=O)c1ccc(C(=O)N[C@@H]2CNC[C@H]2NC(=O)c2ccc3[nH]ncc3c2)cc1 | enzyme activity | inhibitor |  | 10 µM | remaining activity | 101%
CS(=O)(=O)N1CCCC(NC(=O)[C@H](CCC2CCCCC2)NC(=O)c2ccc(CNC(=O)c3cnc4ccccn34)cc2)C1 (stereo partly shown) | cell-free assay |  | competition with immobilised ligand | 0.1 µM | remaining binding | 100%
Cn1cnc(Br)c1C1=CN(c2ncnc3[nH]cnc23)CCS1 | enzyme activity | inhibitor | radiometric | 50 nM | inhibition | 14.7%
Cc1cc(NC(=O)c2cccc3cc(-c4cccc5[nH]nc(N)c45)ccc23)ccc1F | enzyme activity | inhibitor |  | 0.1 µM | activity vs control | 83%
O=C1NC(=O)c2cc(Nc3ccc(F)cc3)c(Nc3ccc(F)cc3)cc21 | cell-free assay |  |  | 0.5 µM | remaining signal | 99.1%
CNCc1ccccc1-c1csc([C@@H](C)Nc2nc(C)nc3cc(OC)c(OC)cc23)c1 | cell-free assay |  | competition with immobilised ligand | 1 µM | remaining binding | 100%
